Assay results reported in ChEMBL document CHEMBL5724801, “EUbOPEN Chemogenomics Library - Multiplex” (2024).
Several values for one entry are separate records, joined by “and”; a condition that tells them apart may be missing. Identical values can stand only once.

System: Fibroblast
Assay: Multiplex assay against human fibroblast
Format: toxicity, cell-based
In short: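 Cells were classed with CellPathfinder machine-learning gating, first as Hoechst high-intensity objects or normal cells, then (normal cells) as healthy, pyknosed or fragmented nuclei, and finally (pyknosed cells) as mitotic or apoptotic. Staining of live cells at seeding used Hoechst33342, BioTracker Green Microtubule Cytoskeleton Dye, MitoTracker Red and Annexin V Alexa Fluor 680, with imaging on a CQ1 microscope at 37°C and 5% CO2 after compound addition. Tubulin, mitochondrial-mass and membrane-permeability phenotypes are per cents of healthy-nucleus cells.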

[1] = 12 h, 1 µM, compound concentration 1 uM
[2] = 12 h, 10 µM, compound concentration 10 uM
[3] = 24 h, 1 µM, compound concentration 1 uM
[4] = 24 h, 10 µM, compound concentration 10 uM
[5] = 48 h, 1 µM, compound concentration 1 uM
[6] = 48 h, 10 µM, compound concentration 10 uM

Compound: COc1cc2nc(N3CCN(C(=O)c4ccco4)CC3)nc(N)c2cc1OC.Cl [PRAZOSIN HYDROCHLORIDE]
- Population Apoptotic (%) [1]: 38% and 49%
- Population Fragmented Nuclei (%) [1]: 22% and 20%
- Population Healthy Nuclei (%) [1]: 57% and 52%
- Population Hoechst High Intensity Objects (%) [1]: 1% and 4%
- Population Membrane Permeable-Phenotype (%) [1]: 1% and 5%
- Population Mitochondria Different-Phenotype (%) [1]: 1% and 7%
- Population Mitotic Cells (%) [1]: 61% and 50%
- Population Normal (%) [1]: 98% and 95%
- Population Pyknosed Nuclei (%) [1]: 19% and 27%
- Population Tubulin-Different-Phenotype (%) [1]: 26% and 46%
- Total Cell Count [1]: 174 and 194
- Population Apoptotic (%) [2]: 44% and 31%
- Population Fragmented Nuclei (%) [2]: 23% and 35%
- Population Healthy Nuclei (%) [2]: 64% and 42%
- Population Hoechst High Intensity Objects (%) [2]: 1% and 5%
- Population Membrane Permeable-Phenotype (%) [2]: 0% and 9%
- Population Mitochondria Different-Phenotype (%) [2]: 7% and 3%
- Population Mitotic Cells (%) [2]: 56% and 68%
- Population Normal (%) [2]: 98% and 94%
- Population Pyknosed Nuclei (%) [2]: 12% and 21%
- Population Tubulin-Different-Phenotype (%) [2]: 49% and 65%
- Total Cell Count [2]: 198 and 155
- Population Apoptotic (%) [3]: 50% and 45%
- Population Fragmented Nuclei (%) [3]: 20%
- Population Healthy Nuclei (%) [3]: 63% and 57%
- Population Hoechst High Intensity Objects (%) [3]: 2% and 7%
- Population Membrane Permeable-Phenotype (%) [3]: 0% and 12%
- Population Mitochondria Different-Phenotype (%) [3]: 2% and 3%
- Population Mitotic Cells (%) [3]: 50% and 54%
- Population Normal (%) [3]: 97% and 92%
- Population Pyknosed Nuclei (%) [3]: 15% and 21%
- Population Tubulin-Different-Phenotype (%) [3]: 28% and 58%
- Total Cell Count [3]: 181 and 185
- Population Apoptotic (%) [4]: 46% and 61%
- Population Fragmented Nuclei (%) [4]: 23% and 35%
- Population Healthy Nuclei (%) [4]: 69% and 49%
- Population Hoechst High Intensity Objects (%) [4]: 3% and 7%
- Population Membrane Permeable-Phenotype (%) [4]: 0% and 10%
- Population Mitochondria Different-Phenotype (%) [4]: 6% and 11%
- Population Mitotic Cells (%) [4]: 53% and 38%
- Population Normal (%) [4]: 96% and 92%
- Population Pyknosed Nuclei (%) [4]: 6% and 15%
- Population Tubulin-Different-Phenotype (%) [4]: 45% and 73%
- Total Cell Count [4]: 201 and 152
- Population Apoptotic (%) [5]: 52% and 66%
- Population Fragmented Nuclei (%) [5]: 24% and 29%
- Population Healthy Nuclei (%) [5]: 62% and 56%
- Population Hoechst High Intensity Objects (%) [5]: 3%
- Population Membrane Permeable-Phenotype (%) [5]: 0% and 8%
- Population Mitochondria Different-Phenotype (%) [5]: 1% and 6%
- Population Mitotic Cells (%) [5]: 47% and 33%
- Population Normal (%) [5]: 96%
- Population Pyknosed Nuclei (%) [5]: 13% and 14%
- Population Tubulin-Different-Phenotype (%) [5]: 22% and 57%
- Total Cell Count [5]: 182 and 197
- Population Apoptotic (%) [6]: 66% and 46%
- Population Fragmented Nuclei (%) [6]: 25% and 42%
- Population Healthy Nuclei (%) [6]: 68% and 49%
- Population Hoechst High Intensity Objects (%) [6]: 1% and 5%
- Population Membrane Permeable-Phenotype (%) [6]: 0% and 5%
- Population Mitochondria Different-Phenotype (%) [6]: 4% and 5%
- Population Mitotic Cells (%) [6]: 33% and 53%
- Population Normal (%) [6]: 98% and 94%
- Population Pyknosed Nuclei (%) [6]: 6% and 8%
- Population Tubulin-Different-Phenotype (%) [6]: 32% and 48%
- Total Cell Count [6]: 201 and 170

Compound: Cc1cc(NC(=O)NCCN2CCC(O)(Cc3ccccc3)CC2)c2ccccc2n1 [PALOSURAN]
- Population Apoptotic (%) [1]: 37% and 40%
- Population Fragmented Nuclei (%) [1]: 10% and 26%
- Population Healthy Nuclei (%) [1]: 77% and 44%
- Population Hoechst High Intensity Objects (%) [1]: 2% and 9%
- Population Membrane Permeable-Phenotype (%) [1]: 3% and 1%
- Population Mitotic Cells (%) [1]: 62% and 59%
- Population Normal (%) [1]: 97% and 90%
- Population Pyknosed Nuclei (%) [1]: 12% and 28%
- Population Tubulin-Different-Phenotype (%) [1]: 19% and 46%
- Total Cell Count [1]: 133 and 143
- Population Apoptotic (%) [2]: 40% and 41%
- Population Fragmented Nuclei (%) [2]: 14% and 28%
- Population Healthy Nuclei (%) [2]: 69% and 49%
- Population Hoechst High Intensity Objects (%) [2]: 1% and 6%
- Population Membrane Permeable-Phenotype (%) [2]: 0% and 3%
- Population Mitochondria Different-Phenotype (%) [2]: 13% and 3%
- Population Mitotic Cells (%) [2]: 59% and 58%
- Population Normal (%) [2]: 98% and 93%
- Population Pyknosed Nuclei (%) [2]: 15% and 22%
- Population Tubulin-Different-Phenotype (%) [2]: 37% and 51%
- Total Cell Count [2]: 178 and 113
- Population Apoptotic (%) [3]: 53% and 40%
- Population Fragmented Nuclei (%) [3]: 15% and 27%
- Population Healthy Nuclei (%) [3]: 73% and 50%
- Population Hoechst High Intensity Objects (%) [3]: 2% and 6%
- Population Mitochondria Different-Phenotype (%) [3]: 0% and 21%
- Population Mitotic Cells (%) [3]: 46% and 60%
- Population Normal (%) [3]: 97% and 93%
- Population Pyknosed Nuclei (%) [3]: 10% and 22%
- Total Cell Count [3]: 129 and 119
- Population Apoptotic (%) [4]: 42% and 60%
- Population Fragmented Nuclei (%) [4]: 14% and 30%
- Population Healthy Nuclei (%) [4]: 77% and 47%
- Population Hoechst High Intensity Objects (%) [4]: 1% and 3%
- Population Membrane Permeable-Phenotype (%) [4]: 0% and 3%
- Population Mitochondria Different-Phenotype (%) [4]: 8% and 1%
- Population Mitotic Cells (%) [4]: 57% and 40%
- Population Normal (%) [4]: 98% and 96%
- Population Pyknosed Nuclei (%) [4]: 8% and 22%
- Population Tubulin-Different-Phenotype (%) [4]: 37% and 48%
- Total Cell Count [4]: 178 and 117
- Population Apoptotic (%) [5]: 50% and 61%
- Population Fragmented Nuclei (%) [5]: 16% and 42%
- Population Healthy Nuclei (%) [5]: 72% and 44%
- Population Hoechst High Intensity Objects (%) [5]: 3% and 7%
- Population Membrane Permeable-Phenotype (%) [5]: 0% and 14%
- Population Mitotic Cells (%) [5]: 50% and 38%
- Population Normal (%) [5]: 96% and 92%
- Population Pyknosed Nuclei (%) [5]: 11% and 13%
- Total Cell Count [5]: 126 and 149
- Population Apoptotic (%) [6]: 55% and 61%
- Population Fragmented Nuclei (%) [6]: 19% and 38%
- Population Healthy Nuclei (%) [6]: 69% and 44%
- Population Hoechst High Intensity Objects (%) [6]: 5% and 2%
- Population Membrane Permeable-Phenotype (%) [6]: 0% and 2%
- Population Mitochondria Different-Phenotype (%) [6]: 10% and 6%
- Population Mitotic Cells (%) [6]: 44% and 38%
- Population Normal (%) [6]: 94% and 97%
- Population Pyknosed Nuclei (%) [6]: 10% and 16%
- Population Tubulin-Different-Phenotype (%) [6]: 36% and 61%
- Total Cell Count [6]: 186 and 112
